Assay results as given in ChEMBL document CHEMBL4814057, “4-4-(Anilinomethyl)-3-[4-(trifluoromethyl)phenyl]-1H-pyrazol-1-ylbenzoic acid derivatives as potent anti-gram-positive bacterial agents” (Eur J Med Chem, 2021).
≈ marks a conversion by molar mass, not a printed value. Calls of active or inactive are those of the source. No cut-off for these calls is given here.

Key:
[1] = tested on: Staphylococcus aureus; test: Antibacterial activity against methicillin resistant Staphylococcus aureus ATCC 700699 persisters assessed as reduction in viability at 64 times MIC by colony counting method; format: functional, organism-based
Method in brief: (§1)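 Stationary-phase S. aureus from overnight CAMHB culture (35 °C, 200 rpm), washed thrice in PBS, diluted to ~5 × 10^8 CFU/ml. Incubated with antibiotic at 35 °C, 200 rpm. Aliquots taken at set times, washed, serially diluted in PBS, drop-plated (6 × 6) on TSA with 5% sheep blood. Colonies counted after 18–20 h at 35 °C. Triplicates.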

[2] = tested on: Staphylococcus aureus; test: Antimicrobial activity against methicillin-susceptible Staphylococcus aureus ATCC 25923 assessed as bacterial growth inhibitions by CLSI protocol based microdilution method; format: functional
[3] = tested on: Staphylococcus aureus; test: Antimicrobial activity against antibiotic-resistant Staphylococcus aureus BM-2312 assessed as bacterial growth inhibitions by CLSI protocol based microdilution method; format: functional
[4] = tested on: Staphylococcus aureus; test: Antimicrobial activity against methicillin-resistant Staphylococcus aureus ATCC 33591 assessed as bacterial growth inhibitions by CLSI protocol based microdilution method; format: functional
[5] = tested on: Staphylococcus aureus; test: Antimicrobial activity against methicillin-resistant Staphylococcus aureus ATCC 700699 assessed as bacterial growth inhibitions by CLSI protocol based microdilution method; format: functional
[6] = tested on: Staphylococcus aureus; test: Antimicrobial activity against methicillin-resistant Staphylococcus aureus ATCC 33592 assessed as bacterial growth inhibitions by CLSI protocol based microdilution method; format: functional
[7] = tested on: Staphylococcus epidermidis; test: Antimicrobial activity against methicillin-resistant Staphylococcus epidermidis ATCC 700296 assessed as bacterial growth inhibitions by CLSI protocol based microdilution method; format: functional
[8] = tested on: Bacillus subtilis; test: Antimicrobial activity against Bacillus subtilis ATCC 6623 assessed as bacterial growth inhibitions by CLSI protocol based microdilution method; format: functional
Method in brief: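 Broth microdilution starting at 50 µg/ml with 2-fold serial dilutions; run in triplicate.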

[9] = tested on: Enterococcus faecium; test: Antimicrobial activity against vancomycin-resistant Enterococcus faecium ATCC 700221 assessed as bacterial growth inhibitions by CLSI protocol based microdilution method; format: functional
[10] = Selectivity index, ratio of IC50 for cytotoxicity against human HEK-293T cells to MIC of antimicrobial activity against methicillin-resistant Staphylococcus aureus ATCC 700699; format: toxicity, cell-based; details: read-out: Selectivity Index
Method in brief: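 Ratio of HEK293 IC50 to MIC. HEK293 cells (4000/well, EMEM with 10% FBS, 37 °C, 5% CO2) treated 24 h with a concentration range in DMSO. Resazurin added for 4 h, fluorescence read at ex 560/em 590 nm. IC50 fitted.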

[11] = tested on: Staphylococcus aureus; test: Antibiofilm activity against Staphylococcus aureus ATCC 25923 assessed as inhibition of biofilm formation at 2 times MIC after 24 hrs by crystal violet staining based assay relative to control; format: functional; parameters: scale not given: the % may be the effect or the level left
Method in brief: (§2)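 Overnight culture brought to 0.5 McFarland in PBS, diluted 1:100 in CAMHB with 1% glucose. Inhibition: cells plus compound (in DMSO) at 2x, 1x, 0.5xMIC, 24 h at 35 °C, triplicate. Destruction: 24 h biofilm grown without drug, washed, fresh medium with compound, further 24 h. Then washed, dried, 0.1% crystal violet, solubilized in 33% acetic acid, OD 620 nm. Controls are DMSO-only and broth-only wells.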

[12] = tested on: Staphylococcus aureus; test: Antibiofilm activity against Staphylococcus aureus ATCC 25923 assessed as inhibition of biofilm formation at 0.5 times MIC after 24 hrs by crystal violet staining based assay relative to control; format: functional, organism-based; method in brief: as §2
[13] = tested on: Staphylococcus aureus; test: Antibiofilm activity against Staphylococcus aureus ATCC 25923 assessed as destruction of biofilm formation at 2 times MIC after 24 hrs by crystal violet staining based assay relative to control; format: functional; method in brief: as §2
[14] = tested on: Staphylococcus aureus; test: Antibiofilm activity against Staphylococcus aureus ATCC 25923 assessed as destruction of biofilm formation at 1 times MIC after 24 hrs by crystal violet staining based assay relative to control; format: functional; method in brief: as §2
[15] = tested on: Staphylococcus aureus; test: Antibiofilm activity against Staphylococcus aureus ATCC 25923 assessed as destruction of biofilm formation at 0.5 times MIC after 24 hrs by crystal violet staining based assay relative to control; format: functional, organism-based; method in brief: as §2
[16] = tested on: Enterococcus faecalis; test: Antibiofilm activity against Enterococcus faecalis ATCC 29212 assessed as inhibition of biofilm formation at 1 times MIC after 24 hrs by crystal violet staining based assay relative to control; format: functional; method in brief: as §2
[17] = tested on: Enterococcus faecalis; test: Antibiofilm activity against Enterococcus faecalis ATCC 29212 assessed as inhibition of biofilm formation at 0.5 times MIC after 24 hrs by crystal violet staining based assay relative to control; format: functional; method in brief: as §2
[18] = tested on: Staphylococcus aureus; test: Antibacterial activity against methicillin resistant Staphylococcus aureus ATCC 700699 persisters assessed as reduction in viability at 16 times MIC by colony counting method; format: functional, organism-based; method in brief: as §1
[19] = tested on: Staphylococcus aureus; test: Antibacterial activity against methicillin resistant Staphylococcus aureus ATCC 700699 persisters assessed as reduction in viability at 8 times MIC measured within 4 hrs by colony counting method; format: functional; details: time hrs <=4; method in brief: as §1
[20] = tested on: Staphylococcus aureus; test: Antibacterial activity against methicillin resistant Staphylococcus aureus ATCC 700699 persisters assessed as reduction in viability at 4 times MIC measured within 4 hrs by colony counting method; format: functional; details: time hrs <=4; method in brief: as §1
[21] = tested on: Staphylococcus aureus; test: Antibacterial activity against methicillin resistant Staphylococcus aureus ATCC 700699 persisters assessed as reduction in viability at 2 times MIC measured within 4 hrs by colony counting method; format: functional; details: time hrs <=4; method in brief: as §1
[22] = tested on: Staphylococcus aureus; test: Bactericidal activity against Staphylococcus aureus ATCC 700699 assessed as reduction bacterial growth at 4X MIC measured after 6 hrs by time-kill kinetic assay; format: functional, organism-based
Method in brief: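 Log-phase culture diluted to ~5 × 10^6 CFU/ml in warm CAMHB, exposed at 4xMIC, 35 °C. 20 µl samples every 2 h, 10-fold dilutions to 10^-5, 6 × 6 drop plating. CFU/ml counted after 18–24 h at 35 °C; triplicate.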

[23] = tested on: Staphylococcus aureus; test: Antibacterial activity against vancomycin-intermediate susceptible Staphylococcus aureus ATCC 25923 assessed as bacterial growth inhibition by measuring fold increase in MIC between 8 passages by broth dilution method; format: functional
[24] = tested on: Staphylococcus aureus; test: Antibacterial activity against vancomycin-intermediate susceptible Staphylococcus aureus ATCC 25923 assessed as bacterial growth inhibition by measuring fold increase in MIC between 14 passages by broth dilution method; format: functional
[25] = tested on: Enterococcus faecalis; test: Antibacterial activity against vancomycin-intermediate Enterococcus faecalis ATCC 29212 assessed as bacterial growth inhibition by measuring fold increase in MIC after14 passages by broth dilution method; format: functional, organism-based
[26] = tested on: Enterococcus faecalis; test: Antimicrobial activity against vancomycin-susceptible Enterococcus faecalis ATCC 29212 assessed as bacterial growth inhibitions by CLSI protocol based microdilution method
[27] = tested on: Staphylococcus aureus; test: Inhibition of protein synthesis in Staphylococcus aureus ATCC 29213 at 8 times MIC measured by liquid scintillation counter; format: functional
[28] = tested on: Staphylococcus aureus; test: Inhibition of DNA synthesis in Staphylococcus aureus ATCC 29213 at 8 times MIC measured by liquid scintillation counter; format: functional
Method in brief: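 Early-exponential cells in CAMHB added to drug (40x stock) in triplicate, with a no-drug control. After 30 min pre-incubation at room temperature, [3H]thymidine 3.0 µCi/tube (DNA) or [3H]uridine 0.5 µCi/tube (RNA) added for 30 min at room temperature. Stopped with cold TCA, precipitate filtered and washed, then scintillation counted.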

[29] = tested on: Staphylococcus aureus; test: Antibacterial activity against vancomycin-intermediate resistant Staphylococcus aureus ATCC 700699 assessed as bacterial growth between 7 passages measured 14 to 21 days by broth dilution method; format: functional, organism-based; details: time 14-21 day
[30] = tested on: Staphylococcus aureus; test: Antibacterial activity against vancomycin-intermediate susceptible Staphylococcus aureus ATCC 25923 assessed as bacterial growth inhibition between 7 passages by broth dilution method; format: functional, organism-based
[31] = tested on: Enterococcus faecalis; test: Antibacterial activity against vancomycin-intermediate Enterococcus faecalis ATCC 29212 assessed as bacterial growth inhibition by measuring fold increase in MIC after 7 passages by broth dilution method; format: functional, organism-based

Compound | MIC [2] [µg/mL] | MIC [3] [µg/mL] | MIC [4] [µg/mL] | MIC [5] [µg/mL] | MIC [6] [µg/mL] | MIC [7] [µg/mL] | MIC [8] [µg/mL] | MIC [9] [µg/mL] | MIC [26] | other results
GENTAMICIN |  |  |  |  |  |  |  |  |  | Activity [1]: inactive
O=C(O)c1ccc(-n2cc(CNc3cc(Cl)c(F)c(Cl)c3)c(-c3ccc(C(F)(F)F)cc3)n2)cc1 | 0.78 (≈ 1.49 µM) | 0.78 (≈ 1.49 µM) | 0.78 (≈ 1.49 µM) | 0.78 (≈ 1.49 µM) | 0.78 (≈ 1.49 µM) | 0.78 (≈ 1.49 µM) | 0.78 (≈ 1.49 µM) | 0.78 (≈ 1.49 µM) | 1.56 µg/mL (≈ 2.98 µM) | selectivity ratio [10]: 33; Activity [11]: > 85%; Activity [12]: inactive; Activity [13]: 70%; Activity [14]: 55%; Activity [15]: inactive; Activity [16]: inactive; Activity [17]: inactive; Activity [18]: Active; Activity [19]: 1 log10CFU/ml; Activity [20]: 1 log10CFU/ml; Activity [21]: 1 log10CFU/ml; Activity [22]: Active; fold change (FC) [23]: 2; fold change (FC) [24]: 2; Activity [25]: inactive
CC(=O)NC[C@H]1CN(c2ccc(N3CCOCC3)c(F)c2)C(=O)O1 |  |  |  |  |  |  |  |  |  | inhibition [27]: 70.7%
O=C(O)c1cn(C2CC2)c2cc(N3CCNCC3)c(F)cc2c1=O [CIPROFLOXACIN] |  |  |  |  |  |  |  |  |  | inhibition (INH) [28]: 86.2%; Activity [29]: inactive; Activity [30]: inactive; Activity [31]: inactive
O=C(O)c1ccc(-n2cc(CNc3ccc(F)c(F)c3F)c(-c3ccc(C(F)(F)F)cc3)n2)cc1 | 1.56 (≈ 3.17 µM) | 1.56 (≈ 3.17 µM) | 1.56 (≈ 3.17 µM) | 1.56 (≈ 3.17 µM) | 1.56 (≈ 3.17 µM) | 3.12 (≈ 6.35 µM) | 0.78 (≈ 1.59 µM) | 3.12 (≈ 6.35 µM) | inactive | 
O=C(O)c1ccc(-n2cc(CNc3ccc(Cl)c(C(F)(F)F)c3)c(-c3ccc(C(F)(F)F)cc3)n2)cc1 | 0.78 (≈ 1.44 µM) | 0.78 (≈ 1.44 µM) | 0.78 (≈ 1.44 µM) | 0.78 (≈ 1.44 µM) | 0.78 (≈ 1.44 µM) | 0.78 (≈ 1.44 µM) | 0.78 (≈ 1.44 µM) | 0.78 (≈ 1.44 µM) | 0.78 µg/mL (≈ 1.44 µM) | 
